pIC50: −log10 of the molar value.
What was measured:
Staphylococcus aureus [1] = assay: Potency index, ratio of linezolid MIC to compound MIC for Staphylococcus aureus SR20549 clinical isolate; format: functional
Staphylococcus aureus [2] = assay: Antibacterial activity against Staphylococcus aureus SR20549 clinical isolate assessed as growth inhibition by broth microdilution method; format: functional
Haemophilus influenzae [3] = assay: Potency index, ratio of linezolid MIC to compound MIC for Haemophilus influenzae SR27914 clinical isolate; format: functional
Enterococcus faecium [4] = assay: Antibacterial activity against Enterococcus faecium SR7940 clinical isolate assessed as growth inhibition by broth microdilution method; format: functional
Enterococcus faecalis [5] = assay: Antibacterial activity against Enterococcus faecalis SR1004 clinical isolate assessed as growth inhibition by broth microdilution method; format: functional
Streptococcus pneumoniae [6] = assay: Antibacterial activity against Streptococcus pneumoniae SR26207 clinical isolate assessed as growth inhibition by broth microdilution method; format: functional
Moraxella catarrhalis [7] = assay: Potency index, ratio of linezolid MIC to compound MIC for Moraxella catarrhalis SR26840 clinical isolate; format: functional
Staphylococcus aureus [8] = assay: Antibacterial activity against linezolid-resistant Staphylococcus aureus NRS271 assessed as growth inhibition by broth microdilution method; format: functional
Moraxella catarrhalis [9] = assay: Antibacterial activity against Moraxella catarrhalis SR26840 clinical isolate assessed as growth inhibition by broth microdilution method; format: functional
Haemophilus influenzae [10] = assay: Antibacterial activity against Haemophilus influenzae SR27914 clinical isolate assessed as growth inhibition by broth microdilution method; format: functional
Staphylococcus aureus [11] = assay: Potency index, ratio of linezolid MIC to compound MIC for Staphylococcus aureus Smith; format: functional
Streptococcus pneumoniae [12] = assay: Potency index, ratio of linezolid MIC to compound MIC for Streptococcus pneumoniae SR26207 clinical isolate; format: functional
Enterococcus faecium [13] = assay: Potency index, ratio of linezolid MIC to compound MIC for Enterococcus faecium SR7940 clinical isolate; format: functional
Staphylococcus aureus [14] = assay: Antibacterial activity against Staphylococcus aureus Smith assessed as growth inhibition by broth microdilution method; format: functional
Enterococcus faecalis [15] = assay: Potency index, ratio of linezolid MIC to compound MIC for Enterococcus faecalis SR1004 clinical isolate; format: functional
Staphylococcus aureus [16] = assay: Antibacterial activity against methicillin-resistant Staphylococcus aureus SR3637 assessed as growth inhibition by broth microdilution method; format: functional
Staphylococcus aureus [17] = assay: Antibacterial activity against methicillin-resistant Staphylococcus aureus SR3637 infected in JCL/ICR mouse systemic infection model assessed as mortality administered as iv measured over 7 days; format: functional; conditions: 168 h
Outline: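 Lethal systemic infection model in mice; test agents were given intravenously.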

Cytochrome P450 1A2 = biological target: T1, Cytochrome P450 1A2 (Homo sapiens, UniProt P05177); assay: Inhibition of CYP1A2 in human liver microsomes assessed as ethoxyresorufin O-deethylation after 20 mins by fluorescence plate reader analysis; format: ADME, Microsome
T1 sequence (P05177 whole entry): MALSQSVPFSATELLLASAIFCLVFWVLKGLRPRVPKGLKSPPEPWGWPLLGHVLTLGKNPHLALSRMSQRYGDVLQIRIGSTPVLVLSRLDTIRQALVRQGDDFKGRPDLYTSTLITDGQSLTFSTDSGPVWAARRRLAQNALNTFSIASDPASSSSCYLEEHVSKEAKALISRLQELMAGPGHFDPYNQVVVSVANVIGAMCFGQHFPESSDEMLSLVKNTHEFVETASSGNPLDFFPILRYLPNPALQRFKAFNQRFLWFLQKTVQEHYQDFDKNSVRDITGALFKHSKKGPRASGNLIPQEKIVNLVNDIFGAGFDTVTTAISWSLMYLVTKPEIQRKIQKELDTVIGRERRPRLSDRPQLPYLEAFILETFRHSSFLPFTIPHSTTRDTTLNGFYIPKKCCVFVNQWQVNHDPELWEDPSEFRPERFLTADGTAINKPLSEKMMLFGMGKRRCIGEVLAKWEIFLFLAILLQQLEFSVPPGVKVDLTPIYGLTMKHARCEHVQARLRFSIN

Cytochrome P450 2D6 = Cytochrome P450 2D6 (Homo sapiens, UniProt P10635); assay: Inhibition of CYP2D6 in human liver microsomes assessed as dextromethorphan O-demethylation after 20 mins by LC/MS/MS analysis; format: ADME, Microsome
Chain of Cytochrome P450 2D6 (P10635 whole entry): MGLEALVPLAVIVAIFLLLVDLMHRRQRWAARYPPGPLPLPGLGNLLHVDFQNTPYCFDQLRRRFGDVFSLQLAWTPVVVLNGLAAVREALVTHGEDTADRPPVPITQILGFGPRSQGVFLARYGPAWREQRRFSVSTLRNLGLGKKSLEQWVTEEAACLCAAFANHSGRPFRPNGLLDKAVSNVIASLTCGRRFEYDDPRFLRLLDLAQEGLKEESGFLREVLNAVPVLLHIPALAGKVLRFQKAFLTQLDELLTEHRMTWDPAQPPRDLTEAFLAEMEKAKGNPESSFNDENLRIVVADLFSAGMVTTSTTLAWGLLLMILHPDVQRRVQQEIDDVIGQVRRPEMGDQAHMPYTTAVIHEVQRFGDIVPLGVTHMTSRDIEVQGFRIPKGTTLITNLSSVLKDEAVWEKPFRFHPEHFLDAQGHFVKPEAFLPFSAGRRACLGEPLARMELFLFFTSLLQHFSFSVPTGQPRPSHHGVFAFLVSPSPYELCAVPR

Cytochrome P450 3A4 = Cytochrome P450 3A4 (Homo sapiens, UniProt P08684); assay: Inhibition of CYP3A4 in human liver microsomes assessed as terfenadine hydroxylation after 20 mins by LC/MS/MS analysis; format: ADME, Microsome
Chain of Cytochrome P450 3A4 (P08684 whole entry): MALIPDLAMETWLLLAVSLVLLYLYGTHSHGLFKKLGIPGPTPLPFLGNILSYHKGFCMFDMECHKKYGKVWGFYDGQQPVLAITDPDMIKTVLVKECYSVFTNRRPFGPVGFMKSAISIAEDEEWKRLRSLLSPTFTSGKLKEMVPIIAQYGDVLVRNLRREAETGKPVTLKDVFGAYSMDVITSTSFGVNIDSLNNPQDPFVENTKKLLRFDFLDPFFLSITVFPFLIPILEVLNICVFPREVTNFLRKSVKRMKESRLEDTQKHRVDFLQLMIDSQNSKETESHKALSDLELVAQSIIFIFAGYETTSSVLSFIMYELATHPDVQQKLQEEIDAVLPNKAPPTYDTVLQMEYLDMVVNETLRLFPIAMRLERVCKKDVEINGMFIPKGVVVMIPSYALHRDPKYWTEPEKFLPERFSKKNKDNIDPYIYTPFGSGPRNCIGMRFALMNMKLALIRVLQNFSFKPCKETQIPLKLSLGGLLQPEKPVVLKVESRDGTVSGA

Cytochrome P450 2C9 = Cytochrome P450 2C9 (Homo sapiens, UniProt P11712); assay: Inhibition of CYP2C9 in human liver microsomes assessed as tolbutamide hydroxylation after 20 mins by LC/MS/MS analysis; format: ADME, Microsome
Chain of Cytochrome P450 2C9 (P11712 whole entry): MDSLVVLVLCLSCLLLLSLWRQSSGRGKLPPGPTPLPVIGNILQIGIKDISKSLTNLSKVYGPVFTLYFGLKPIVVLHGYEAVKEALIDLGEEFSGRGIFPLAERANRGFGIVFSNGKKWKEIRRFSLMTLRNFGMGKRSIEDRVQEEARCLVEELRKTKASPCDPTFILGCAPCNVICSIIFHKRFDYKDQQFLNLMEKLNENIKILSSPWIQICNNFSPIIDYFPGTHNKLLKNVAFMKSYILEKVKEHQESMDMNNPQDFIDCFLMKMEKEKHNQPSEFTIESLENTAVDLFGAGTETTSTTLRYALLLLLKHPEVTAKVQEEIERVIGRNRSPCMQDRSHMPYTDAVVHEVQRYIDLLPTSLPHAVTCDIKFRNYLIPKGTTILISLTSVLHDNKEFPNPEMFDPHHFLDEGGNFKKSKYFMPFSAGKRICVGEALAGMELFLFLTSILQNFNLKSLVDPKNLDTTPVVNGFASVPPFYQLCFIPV

MAO-A = biological target: T2, MAO-A (Rattus norvegicus, UniProt P21396); assay: Inhibition of MAO-A in rat forebrain using [14C]5-HT as substrate at 30 uM incubated for 20 mins prior to substrate addition measured after 5 mins by liquid scintillation counting analysis; format: tissue-based; conditions: probe [14C]5-HT
T2 sequence (P21396 whole entry): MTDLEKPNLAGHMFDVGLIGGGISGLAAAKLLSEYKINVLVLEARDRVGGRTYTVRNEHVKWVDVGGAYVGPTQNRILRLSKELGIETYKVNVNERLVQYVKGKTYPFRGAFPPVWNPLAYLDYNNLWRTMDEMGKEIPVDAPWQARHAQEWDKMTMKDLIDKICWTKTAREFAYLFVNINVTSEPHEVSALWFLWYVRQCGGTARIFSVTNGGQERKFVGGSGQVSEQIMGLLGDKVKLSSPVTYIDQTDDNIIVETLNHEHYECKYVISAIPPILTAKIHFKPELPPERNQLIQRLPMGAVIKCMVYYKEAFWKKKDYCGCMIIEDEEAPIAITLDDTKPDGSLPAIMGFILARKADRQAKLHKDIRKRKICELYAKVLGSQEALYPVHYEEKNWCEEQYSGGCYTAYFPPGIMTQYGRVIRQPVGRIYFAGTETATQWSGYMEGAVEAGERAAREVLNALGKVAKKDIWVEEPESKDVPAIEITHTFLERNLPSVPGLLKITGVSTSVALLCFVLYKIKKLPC

MAO-B = biological target: T3, MAO-B (Rattus norvegicus, UniProt P19643); assay: Inhibition of MAO-B in rat forebrain using [14C]PEA as substrate at 30 uM incubated for 20 mins prior to substrate addition measured after 10 mins by liquid scintillation counting analysis; format: tissue-based; conditions: probe [14C]PEA
T3 sequence (P19643 whole entry): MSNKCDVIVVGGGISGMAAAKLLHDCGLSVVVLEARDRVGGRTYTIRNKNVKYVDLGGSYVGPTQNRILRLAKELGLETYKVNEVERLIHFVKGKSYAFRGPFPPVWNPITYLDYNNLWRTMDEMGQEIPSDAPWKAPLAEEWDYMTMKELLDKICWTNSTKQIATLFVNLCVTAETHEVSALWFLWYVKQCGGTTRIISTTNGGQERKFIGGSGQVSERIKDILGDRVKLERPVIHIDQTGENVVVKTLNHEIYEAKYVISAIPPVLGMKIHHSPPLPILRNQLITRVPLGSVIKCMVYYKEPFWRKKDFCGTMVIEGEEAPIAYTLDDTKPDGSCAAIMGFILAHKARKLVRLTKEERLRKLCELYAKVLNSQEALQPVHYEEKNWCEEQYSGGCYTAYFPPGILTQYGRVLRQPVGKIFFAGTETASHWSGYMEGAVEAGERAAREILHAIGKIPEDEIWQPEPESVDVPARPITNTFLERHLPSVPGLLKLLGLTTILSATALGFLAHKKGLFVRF

Compound | Ratio (Staphylococcus aureus [1]) | MIC (Staphylococcus aureus [2]) [mg/L] | Ratio (Haemophilus influenzae [3]) | MIC (Enterococcus faecium [4]) [mg/L] | MIC (Enterococcus faecalis [5]) [mg/L] | MIC (Streptococcus pneumoniae [6]) [mg/L] | Ratio (Moraxella catarrhalis [7]) | MIC (Staphylococcus aureus [8]) [mg/L] | MIC (Moraxella catarrhalis [9]) [mg/L] | MIC (Haemophilus influenzae [10]) [mg/L] | Ratio (Staphylococcus aureus [11]) | Ratio (Streptococcus pneumoniae [12]) | Ratio (Enterococcus faecium [13]) | MIC (Staphylococcus aureus [14]) [mg/L] | Ratio (Enterococcus faecalis [15]) | MIC (Staphylococcus aureus [16]) [mg/L] | ED50 (Staphylococcus aureus [17]) [mg/kg] | also measured
COC(=S)NC[C@H]1CN(c2cc(F)c(N3CCON(C(N)=O)CC3)c(F)c2)C(=O)O1 | 4 | 0.25 | 4 | 0.125 | 0.25 | ≤ 0.063 | 4 | 2 | 1 | 8 | 4 | 4 | 4 | 0.25 | 4 |  |  | 
O=CN1CCN(c2c(F)cc(N3C[C@H](Cn4ccnn4)OC3=O)cc2F)CCN1 | 4 | 0.25 | 4 | 1 | 1 | ≤ 0.063 | 4 | 16 | 8 | 8 | 4 | 4 | 4 | 1 | 4 | 0.25 | 2.5 | 
COC(=S)NC[C@H]1CN(c2cc(F)c(N3CCNN(C(N)=O)CC3)c(F)c2)C(=O)O1 | 4 | 0.25 | 4 | 0.125 | 0.5 | ≤ 0.063 | 4 | 2 | 0.5 | 16 | 4 | 4 | 4 | 0.25 | 4 | 0.25 | 1.23 | 
CC(=O)NC[C@H]1CN(c2ccc(N3CCOCC3)c(F)c2)C(=O)O1 [LINEZOLID] |  |  |  | 2 |  |  |  | 32 | 8 | 16 |  |  |  |  |  |  |  | inhibition (INH) (Cytochrome P450 1A2; human, microsomes, 20 min): Active; inhibition (INH) (Cytochrome P450 2D6; human, microsomes, 20 min): Active; inhibition (INH) (Cytochrome P450 3A4; human, microsomes, 20 min): Active; inhibition (INH) (Cytochrome P450 2C9; human, microsomes, 20 min): Active
CC(=S)NC[C@H]1CN(c2cc(F)c(N3CCNN(C(N)=O)CC3)c(F)c2)C(=O)O1 | 4 | 0.125 | 4 | 0.25 | 0.25 | 0.063 | 4 | 4 | 1 | 4 | 4 | 4 | 4 | 0.25 | 4 |  |  | 
O=C1O[C@@H](Cn2ccnn2)CN1c1ccc(-c2ccc(N3CCNOCC3)nc2)c(F)c1 | 2 | 1 | 2 | 1 | 2 | 0.25 | 2 | 8 | 8 | 32 | 2 | 2 | 2 | 2 | 2 |  |  | 
O=CN1CCN(c2c(F)cc(N3C[C@H](CNc4ccon4)OC3=O)cc2F)CCN1 | 4 | 0.5 | 4 | 1 | 1 | 0.25 | 4 | 16 | 8 | 16 | 4 | 4 | 4 | 1 | 4 |  |  | 
CNC(=O)N1CCN(c2ccc(N3C[C@H](CNC(=S)OC)OC3=O)cc2F)CCN1 |  | 0.25 |  | 0.25 | 0.5 | 0.25 |  | 8 | 2 | 16 |  |  |  | 0.5 |  | 0.5 | 0.86 | pIC50 (Cytochrome P450 1A2): < 4.70; inhibition at 5 min, 30 µM (MAO-A): 3.4%; pIC50 (Cytochrome P450 2D6): < 4.70; inhibition at 10 min, 30 µM (MAO-B): 3.1%; pIC50 (Cytochrome P450 3A4): < 4.70; pIC50 (Cytochrome P450 2C9): < 4.70
CC(=S)NC[C@H]1CN(c2ccc(N3CCNN(C(N)=O)CC3)c(F)c2)C(=O)O1 | 4 | 0.25 | 4 | 0.5 | 0.5 | 0.063 | 4 | 8 | 4 | 4 | 4 | 4 | 4 | 0.25 | 4 |  |  | 
CC(=O)NC[C@H]1CN(c2ccc(-c3ccc(N4CCNOCC4)nc3)c(F)c2)C(=O)O1 | 2 | 1 | 2 | 1 | 1 | 0.125 | 2 | 8 | 16 | 16 | 2 | 2 | 2 | 2 | 2 |  |  | 
COC(=S)NC[C@H]1CN(c2ccc(N3CCNN(C=O)CC3)c(F)c2)C(=O)O1 | 4 | 0.25 | 4 | 0.25 | 0.25 | 0.063 | 4 | 4 | 2 | 4 | 4 | 4 | 4 | 0.25 | 4 | 0.25 | 2.95 | 
COC(=S)NC[C@H]1CN(c2ccc(N3CCNN(C(N)=O)CC3)c(F)c2)C(=O)O1 | 4 | 0.25 | 4 | 0.125 | 0.25 | ≤ 0.063 | 4 | 4 | 2 | 4 | 4 | 4 | 4 | 0.25 | 4 |  |  | 
